This passage reports Activity and IC50 results from ChEMBL document CHEMBL3351393, “iNOS inhibitory activity of sesquiterpenoids and a monoterpenoid from the rhizomes of Curcuma wenyujin” (J Nat Prod, 2014).

pIC50: −log10 of the molar value.

In data set [1] the test system is RAW264.7. Put plainly: Cytotoxicity against mouse RAW264.7 cells by MTT assay. The data set is classed as cell-based. A general note: Tetrazolium assays rely on reduction of a dye to a coloured formazan, in cell work by metabolically active cells.
The test system of data set [2] is RAW264.7. Put plainly: Inhibition of LPS-induced NO production in mouse RAW264.7 cells by Griess assay. The data set is classed as functional, cell-based. The gist of the method:
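RAW 264.7 mouse macrophages were seeded at 1 × 10^5 cells/well and left to adhere 2 h at 37 °C in 5% CO2. Nitrite accumulated in the supernatant was measured with Griess reagent, and IC50 values were derived. Hydrocortisone served as positive control.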

For the molecule `CC(C)=C1C[C@@H]2O[C@H](CC[C@]2(C)O)/C(C)=C/C1=O`, the Activity entry in the data set on RAW264.7 [1] is “Non-toxic”. The molecule also gave a pIC50 in the data set on RAW264.7 [2] of 4.31.

As to `C/C1=C\[C@H](O)C[C@]2(C)O[C@H]2C(=O)c2c(C)coc2C1`, in the data set with RAW264.7 [1], the Activity entry is listed as “Non-toxic”. The molecule also showed a pIC50 with RAW264.7 [2] of 4.11.

For the molecule `CC1=CC(=O)C[C@@H]2[C@H]1CC[C@@]2(C)O`, the Activity entry in the data set on RAW264.7 [1] was “Non-toxic”. Besides, in the data set on RAW264.7 [2], the pIC50 was 4.11.

Consider `CC(=O)C(C[C@@H]1[C@H](C(C)=O)CC[C@]1(C)O)=C(C)C`, for which the Activity entry with RAW264.7 [1] is given as “Non-toxic”. Also, in the data set on RAW264.7 [2], the pIC50 is 4.10.

In the data set with RAW264.7 [2], `C[C@]12CCC(=O)C=C1CC[C@@H]1[C@@H]2[C@@H](O)C[C@@]2(C)[C@H]1CC[C@]2(O)C(=O)CO` [HYDROCORTISONE] showed a pIC50 of 4.29.

In the case of `C=C(C)[C@H]1CC[C@](C)(O)[C@H]1CC(C(=O)O)=C(C)C`, the Activity entry in the data set with RAW264.7 [1] is recorded as “Non-toxic”. This molecule also showed a pIC50 with RAW264.7 [2] of 4.18.

On to `Cc1coc2c1C(=O)[C@]1(O)[C@@H](C)CC[C@H]1C(CO)=C2`, for which, in the data set on RAW264.7 [1], the Activity entry was “Non-toxic”. Also, the pIC50 in the data set on RAW264.7 [2] is 4.32.

For the molecule `CC(C)=C1C[C@]2(O)[C@@H](C)CC[C@@H]2[C@@](C)(O)CC1=O`, the Activity result in the data set with RAW264.7 [1] is “Non-toxic”. In the data set with RAW264.7 [2], this molecule gave a pIC50 of 4.05.

With `CC1=C2C[C@H]3[C@@](C)(O)CC[C@@]34O[C@@]2(C[C@@]4(C)O)OC1=O`, in the data set on RAW264.7 [1], the Activity result is “Non-toxic”. The same molecule had a pIC50 in the data set on RAW264.7 [2] of 5.07.

Consider `CC(C)=C1C[C@@]23O[C@]1(O)C[C@@](C)(O)[C@H]2CC[C@H]3C`, for which the Activity result with RAW264.7 [1] is recorded as “Non-toxic”. The pIC50 in the data set on RAW264.7 [2] was 4.06.

On to `CC(C)=C1C[C@]2(O)[C@@H](CC[C@@H]2C)[C@@](C)(O)CC1=O`, for which the Activity entry in the data set with RAW264.7 [1] is on record as “Non-toxic”. For the same molecule, the pIC50 in the data set with RAW264.7 [2] is 4.03.

Take `CC1=CC(=O)[C@@H]2C[C@@H]3[C@@](C)(O)CC[C@]13OC2(C)C`: the Activity result in the data set with RAW264.7 [1] is “Non-toxic”. The molecule also showed a pIC50 in the data set on RAW264.7 [2] of 4.10.

Consider `CC1=C2C[C@H]3[C@@](C)(O)CC[C@@]34O[C@@]2(C[C@]4(C)O)OC1=O`, for which the Activity entry in the data set on RAW264.7 [1] is “Non-toxic”. Besides, the pIC50 in the data set with RAW264.7 [2] is 5.12.

Consider `C=C(C)[C@@H]1CC[C@](C)(O)[C@H]1CC(C(=O)O)=C(C)C`, for which, in the data set with RAW264.7 [1], the Activity result is “Non-toxic”. Moreover, in the data set with RAW264.7 [2], the pIC50 was 4.16.

What is called pIC50 is the negative decadic logarithm of the IC50, by convention in mol/L.
